Legend:
Spleen [1] = assay: Biodistribution in ddY mouse spleen at 1 uCi/100 uL, iv after 2 mins by gamma counting; type: ADME, organism-based; settings: in vivo
Intestine [2] = assay: Biodistribution in ddY mouse intestine at 1 uCi/100 uL, iv after 2 mins by gamma counting; type: ADME, organism-based; settings: in vivo
Procedure, shortened: (§1)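 Normal female ddY mice (5 weeks, about 20 g; n = 4 per group) received radiotracer iv. Organs were removed and weighed at 2–120 min and counted in a γ-counter. Percent dose per gram of wet tissue was calculated against diluted aliquots of the injected material and reported as mean ± SD.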

Brain [3] = assay: Biodistribution in ddY mouse brain at 1 uCi/100 uL, iv after 15 mins by gamma counting; type: ADME, organism-based; settings: in vivo, 0.25 h; procedure, shortened: as §1
Blood [4] = assay: Biodistribution in ddY mouse blood at 1 uCi/100 uL, iv after 60 mins by gamma counting; type: ADME, organism-based; settings: in vivo, 1 h; procedure, shortened: as §1
Stomach [5] = assay: Biodistribution in ddY mouse stomach at 1 uCi/100 uL, iv after 30 mins by gamma counting; type: ADME, organism-based; settings: in vivo, 0.5 h
Spleen [6] = assay: Biodistribution in ddY mouse spleen at 1 uCi/100 uL, iv after 30 mins by gamma counting; type: ADME, organism-based; settings: in vivo, 0.5 h
Stomach [7] = assay: Biodistribution in ddY mouse stomach at 1 uCi/100 uL, iv after 2 mins by gamma counting; type: ADME, organism-based; settings: in vivo
Intestine [8] = assay: Biodistribution in ddY mouse intestine at 1 uCi/100 uL, iv after 120 mins by gamma counting; type: ADME, organism-based; settings: in vivo, 2 h; procedure, shortened: as §1
Liver [9] = assay: Biodistribution in ddY mouse liver at 1 uCi/100 uL, iv after 60 mins by gamma counting; type: ADME, organism-based; settings: in vivo, 1 h
Heart [10] = assay: Biodistribution in ddY mouse heart at 1 uCi/100 uL, iv after 60 mins by gamma counting; type: ADME, organism-based; settings: in vivo, 1 h; procedure, shortened: as §1
Blood [11] = assay: Biodistribution in ddY mouse blood at 1 uCi/100 uL, iv after 2 mins by gamma counting; type: ADME, organism-based; settings: in vivo; procedure, shortened: as §1
Spleen [12] = assay: Biodistribution in ddY mouse spleen at 1 uCi/100 uL, iv after 15 mins by gamma counting; type: ADME, organism-based; settings: in vivo, 0.25 h
Heart [13] = assay: Biodistribution in ddY mouse heart at 1 uCi/100 uL, iv after 30 mins by gamma counting; type: ADME, organism-based; settings: in vivo, 0.5 h; procedure, shortened: as §1
Liver [14] = assay: Biodistribution in ddY mouse liver at 1 uCi/100 uL, iv after 15 mins by gamma counting; type: ADME, organism-based; settings: in vivo, 0.25 h
Heart [15] = assay: Biodistribution in ddY mouse heart at 1 uCi/100 uL, iv after 15 mins by gamma counting; type: ADME, organism-based; settings: in vivo, 0.25 h; procedure, shortened: as §1
Thyroid gland [16] = assay: Biodistribution in ddY mouse thyroid at 1 uCi/100 uL, iv after 30 mins by gamma counting; type: ADME, organism-based; settings: in vivo, 0.5 h
Intestine [17] = assay: Biodistribution in ddY mouse intestine at 1 uCi/100 uL, iv after 15 mins by gamma counting; type: ADME, organism-based; settings: in vivo, 0.25 h; procedure, shortened: as §1
Lung [18] = assay: Biodistribution in ddY mouse lung at 1 uCi/100 uL, iv after 120 mins by gamma counting; type: ADME, organism-based; settings: in vivo, 2 h
Kidney [19] = assay: Biodistribution in ddY mouse kidney at 1 uCi/100 uL, iv after 15 mins by gamma counting; type: ADME, organism-based; settings: in vivo, 0.25 h; procedure, shortened: as §1
Thyroid gland [20] = assay: Biodistribution in ddY mouse thyroid at 1 uCi/100 uL, iv after 120 mins by gamma counting; type: ADME, organism-based; settings: in vivo, 2 h
Thyroid gland [21] = assay: Biodistribution in ddY mouse thyroid at 1 uCi/100 uL, iv after 15 mins by gamma counting; type: ADME, organism-based; settings: in vivo, 0.25 h
Kidney [22] = assay: Biodistribution in ddY mouse kidney at 1 uCi/100 uL, iv after 2 mins by gamma counting; type: ADME, organism-based; settings: in vivo; procedure, shortened: as §1
Kidney [23] = assay: Biodistribution in ddY mouse kidney at 1 uCi/100 uL, iv after 120 mins by gamma counting; type: ADME, organism-based; settings: in vivo, 2 h; procedure, shortened: as §1
Stomach [24] = assay: Biodistribution in ddY mouse stomach at 1 uCi/100 uL, iv after 120 mins by gamma counting; type: ADME, organism-based; settings: in vivo, 2 h
Stomach [25] = assay: Biodistribution in ddY mouse stomach at 1 uCi/100 uL, iv after 15 mins by gamma counting; type: ADME, organism-based; settings: in vivo, 0.25 h
Heart [26] = assay: Biodistribution in ddY mouse heart at 1 uCi/100 uL, iv after 2 mins by gamma counting; type: ADME, organism-based; settings: in vivo; procedure, shortened: as §1
Spleen [27] = assay: Biodistribution in ddY mouse spleen at 1 uCi/100 uL, iv after 120 mins by gamma counting; type: ADME, organism-based; settings: in vivo, 2 h
Kidney [28] = assay: Biodistribution in ddY mouse kidney at 1 uCi/100 uL, iv after 60 mins by gamma counting; type: ADME, organism-based; settings: in vivo, 1 h
Stomach [29] = assay: Biodistribution in ddY mouse stomach at 1 uCi/100 uL, iv after 60 mins by gamma counting; type: ADME, organism-based; settings: in vivo, 1 h
Liver [30] = assay: Biodistribution in ddY mouse liver at 1 uCi/100 uL, iv after 120 mins by gamma counting; type: ADME, organism-based; settings: in vivo, 2 h
Blood [31] = assay: Biodistribution in ddY mouse blood at 1 uCi/100 uL, iv after 30 mins by gamma counting; type: ADME, organism-based; settings: in vivo, 0.5 h; procedure, shortened: as §1
Intestine [32] = assay: Biodistribution in ddY mouse intestine at 1 uCi/100 uL, iv after 60 mins by gamma counting; type: ADME, organism-based; settings: in vivo, 1 h; procedure, shortened: as §1
Blood [33] = assay: Biodistribution in ddY mouse blood at 1 uCi/100 uL, iv after 120 mins by gamma counting; type: ADME, organism-based; settings: in vivo, 2 h; procedure, shortened: as §1
Blood [34] = assay: Biodistribution in ddY mouse blood at 1 uCi/100 uL, iv after 15 mins by gamma counting; type: ADME, organism-based; settings: in vivo, 0.25 h; procedure, shortened: as §1
[35] = Partition coefficient, log D of the compound; type: physicochemical; settings: octanol/water
Procedure, shortened: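 Radiotracer partitioned between n-octanol and PBS: vortexed 3 min at room temperature, centrifuged 5 min at 3000 rpm. Weighed samples of the octanol (100 μL) and buffer (500 μL) layers were counted. log D is the log of the ratio of counts per gram, octanol versus PBS.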

Brain [36] = assay: Biodistribution in ddY mouse brain at 1 uCi/100 uL, iv after 30 mins by gamma counting; type: ADME, organism-based; settings: in vivo, 0.5 h; procedure, shortened: as §1
Heart [37] = assay: Biodistribution in ddY mouse heart at 1 uCi/100 uL, iv after 120 mins by gamma counting; type: ADME, organism-based; settings: in vivo, 2 h; procedure, shortened: as §1
Brain [38] = assay: Biodistribution in ddY mouse brain at 1 uCi/100 uL, iv after 2 mins by gamma counting; type: ADME, organism-based; settings: in vivo; procedure, shortened: as §1
Liver [39] = assay: Biodistribution in ddY mouse liver at 1 uCi/100 uL, iv after 2 mins by gamma counting; type: ADME, organism-based; settings: in vivo
Thyroid gland [40] = assay: Biodistribution in ddY mouse thyroid at 1 uCi/100 uL, iv after 2 mins by gamma counting; type: ADME, organism-based; settings: in vivo
Lung [41] = assay: Biodistribution in ddY mouse lung at 1 uCi/100 uL, iv after 15 mins by gamma counting; type: ADME, organism-based; settings: in vivo, 0.25 h
Thyroid gland [42] = assay: Biodistribution in ddY mouse thyroid at 1 uCi/100 uL, iv after 60 mins by gamma counting; type: ADME, organism-based; settings: in vivo, 1 h
Spleen [43] = assay: Biodistribution in ddY mouse spleen at 1 uCi/100 uL, iv after 60 mins by gamma counting; type: ADME, organism-based; settings: in vivo, 1 h
Liver [44] = assay: Biodistribution in ddY mouse liver at 1 uCi/100 uL, iv after 30 mins by gamma counting; type: ADME, organism-based; settings: in vivo, 0.5 h
Lung [45] = assay: Biodistribution in ddY mouse lung at 1 uCi/100 uL, iv after 2 mins by gamma counting; type: ADME, organism-based; settings: in vivo
Brain [46] = assay: Biodistribution in ddY mouse brain at 1 uCi/100 uL, iv after 120 mins by gamma counting; type: ADME, organism-based; settings: in vivo, 2 h; procedure, shortened: as §1
Kidney [47] = assay: Biodistribution in ddY mouse kidney at 1 uCi/100 uL, iv after 30 mins by gamma counting; type: ADME, organism-based; settings: in vivo, 0.5 h
Lung [48] = assay: Biodistribution in ddY mouse lung at 1 uCi/100 uL, iv after 30 mins by gamma counting; type: ADME, organism-based; settings: in vivo, 0.5 h
Intestine [49] = assay: Biodistribution in ddY mouse intestine at 1 uCi/100 uL, iv after 30 mins by gamma counting; type: ADME, organism-based; settings: in vivo, 0.5 h; procedure, shortened: as §1
Lung [50] = assay: Biodistribution in ddY mouse lung at 1 uCi/100 uL, iv after 60 mins by gamma counting; type: ADME, organism-based; settings: in vivo, 1 h
Brain [51] = assay: Biodistribution in ddY mouse brain at 1 uCi/100 uL, iv after 60 mins by gamma counting; type: ADME, organism-based; settings: in vivo, 1 h; procedure, shortened: as §1
Brain [52] = assay: Ratio of drug uptake in ddY mouse brain at 1 uCi/100 uL, iv after 2 mins to drug uptake in ddY mouse brain at 1 uCi/100 uL, iv after 60 mins; type: ADME, organism-based; settings: in vivo
Procedure, shortened: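 Normal female ddY mice (5 weeks) received the radiotracer iv, and brain uptake (% ID/g, n = 4) was measured by gamma counting at 2 and 60 min. The index is brain uptake at 2 min divided by brain uptake at 60 min.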

Drug uptake (Spleen [1]): 2.8 % ID/g
Drug uptake (Intestine [2]): 2.27 % ID/g
Drug uptake (Brain [3]): 2.37 % ID/g
Drug uptake (Blood [4]): 1.72 % ID/g
Drug uptake (Stomach [5]): 3.12 % ID/organ
Drug uptake (Spleen [6]): 1.79 % ID/g
Drug uptake (Stomach [7]): 1.37 % ID/organ
Drug uptake (Intestine [8]): 25.7 % ID/g
Drug uptake (Liver [9]): 16.43 % ID/g
Drug uptake (Heart [10]): 0.83 % ID/g
Drug uptake (Blood [11]): 3.89 % ID/g
Drug uptake (Spleen [12]): 2.02 % ID/g
Drug uptake (Heart [13]): 2.01 % ID/g
Drug uptake (Liver [14]): 29.08 % ID/g
Drug uptake (Heart [15]): 3.45 % ID/g
Drug uptake (Thyroid gland [16]): 11.49 % ID/g
Drug uptake (Intestine [17]): 6.9 % ID/g
Drug uptake (Lung [18]): 2.82 % ID/g
Drug uptake (Kidney [19]): 22.81 % ID/g
Drug uptake (Thyroid gland [20]): 21.98 % ID/g
Drug uptake (Thyroid gland [21]): 8.39 % ID/g
Drug uptake (Kidney [22]): 11.2 % ID/g
Drug uptake (Kidney [23]): 9.52 % ID/g
Drug uptake (Stomach [24]): 3.07 % ID/organ
Drug uptake (Stomach [25]): 3.1 % ID/organ
Drug uptake (Heart [26]): 7.06 % ID/g
Drug uptake (Spleen [27]): 1.13 % ID/g
Drug uptake (Kidney [28]): 9 % ID/g
Drug uptake (Stomach [29]): 2.12 % ID/organ
Drug uptake (Liver [30]): 17.57 % ID/g
Drug uptake (Blood [31]): 4.12 % ID/g
Drug uptake (Intestine [32]): 25.97 % ID/g
Drug uptake (Blood [33]): 2.52 % ID/g
Drug uptake (Blood [34]): 4.93 % ID/g
logD [35]: 3.26
Drug uptake (Brain [36]): 1.36 % ID/g
Drug uptake (Heart [37]): 1.11 % ID/g
Drug uptake (Brain [38]): 4.56 % ID/g
Drug uptake (Liver [39]): 16.98 % ID/g
Drug uptake (Thyroid gland [40]): 8.64 % ID/g
Drug uptake (Lung [41]): 6.06 % ID/g
Drug uptake (Thyroid gland [42]): 14.14 % ID/g
Drug uptake (Spleen [43]): 0.8 % ID/g
Drug uptake (Liver [44]): 24.17 % ID/g
Drug uptake (Lung [45]): 9.25 % ID/g
Drug uptake (Brain [46]): 0.4 % ID/g
Drug uptake (Kidney [47]): 16.31 % ID/g
Drug uptake (Lung [48]): 4.81 % ID/g
Drug uptake (Intestine [49]): 10.85 % ID/g
Drug uptake (Lung [50]): 2.43 % ID/g
Drug uptake (Brain [51]): 0.54 % ID/g
Ratio (Brain [52]): 8.44
SMILES: Nc1ccc(/C=C/C(=O)/C=C/c2ccc([125I])cc2)cc1
